B1: tRNA (parent)
chain: GUUCCGUUGGCGUAAUGGUAACGCGUCUCCCUCCUAAGGAGAAGACUGCGGGUUCGAGUCCCGUACGGAACG

Variants of: B1
Test: yeast fitness, log relative to wild type (ln ratio); higher = fitter; tRNA-Arg(CCU), competitive growth, 37 C, 1 M NaCl
Method in brief: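 BY4742 cells without the chromosomal tRNA-Arg(CCU) gene carried a combinatorial variant library on a HIS3 centromeric plasmid, from two independent transformations. After 4 generations in SC-HIS at 30 °C, pools spent ~6.5 generations (~26.5 h) in SC-HIS 1M NaCl at 37 °C, giving three outputs per input, and 125 bp paired-end Illumina reads counted the variants. Fitness is the natural log of each genotype's generations over the wild type's, with generations taken as OD-scaled log2 output/input frequency weighted by inverse variance across replicates.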

Row | Variant | yeast fitness (ln)
1 | G6A C27U C66U A70G | -0.0946
2 | G1A U2C G6A C46U C66A A70G C71U | -0.105
3 | U2G G6A A70G C71U | -0.142
4 | G1A U2G G6U C27U A43C C46U C66U A69G C71U | -0.4
5 | U2G A43C A70U C71U | -0.0697
6 | U2C G6U C27U A43C C66U A69G A70G | -0.426
7 | U2G C46U C66A A70U C71U | -0.0966
8 | U2G G6A A69G A70U | -0.265
9 | U2G G6A C46U | -0.0244
10 | G6A A43C A70U C71U | -0.266
11 | G6U A43C A69G A70U | -0.371
12 | U2C G6A A43C C46U A70G C71U | -0.112
13 | G6A C27U A43C C66U A69G A70G | -0.374
14 | A70G | -0.00424
15 | U2G G6A A43C C66U A70G | -0.147
16 | U2G G6U A43C A69G C71U | -0.402
17 | G1A U2C A69G A70G C71U | -0.0058
18 | C27U A43C A69G A70U C71U | -0.419
19 | G1A U2G G6U C66A A70U C71U | -0.0122
20 | U2C G6U A43C C46U C66A A70G C71U | 0.00139
21 | G1A G6U C46U C66A A70U C71U | -0.084
22 | U2G A43C C46U A69G | -0.0675
23 | G1A C27U A43C A69G A70U C71U | -0.406
24 | U2G G6U C27U A43C C66U A70G | -0.356

Row | Variant | yeast fitness (ln)
25 | C46U C66A A69G A70U | -0.0373
26 | G1A A43C A70G | -0.159
27 | U2G G6U C27U C66U A70U | -0.342
28 | G6U C27U A43C C66A | -0.0198
29 | G1A A43C C46U C66A A70U | -0.082
30 | U2C C27U A43C C46U A69G A70G C71U | -0.0222
31 | C27U C46U C66U A69G C71U | -0.286
32 | G1A G6U C27U A43C C46U A69G A70U C71U | -0.475
33 | U2C G6A C27U C46U C66A A70G C71U | -0.228
34 | G1A U2G G6U C27U C66A A69G A70U C71U | -0.404
35 | A43C C46U C71U | -0.00724
36 | C46U C66U A70G | -0.0429
37 | U2G G6U C27U A43C A69G A70U C71U | -0.484
38 | G1A U2G G6U C27U A69G A70G | -0.376
39 | U2G C27U C66A A70G | -0.128
40 | U2G C27U C66A C71U | -0.148
41 | G1A U2C G6U C27U C46U C66A A69G A70G C71U | -0.0613
42 | G1A U2G C46U C66U A69G A70U C71U | -0.321
43 | G1A G6U C27U A70U | -0.232
44 | A43C A70G C71U | -0.164
45 | G1A U2G A69G A70G | -0.118
46 | U2G C46U C66A A69G A70U | -0.0347
47 | G1A U2G C27U A43C C46U C66U | -0.231
48 | G1A U2G C66U A70G | -0.161

Row | Variant | yeast fitness (ln)
49 | G1A G6A C66U A70G | -0.184
50 | G1A G6U C71U | -0.481
51 | G1A U2C G6U A43C C46U C66U A70G C71U | -0.267
52 | U2C G6A C27U A43C A69G A70U | -0.215
53 | G1A U2C G6U A43C C46U A69G A70U C71U | -0.343
54 | G6U C27U A69G A70G | -0.33
55 | G1A U2G A43C C66U C71U | -0.257
56 | G6U C46U C71U | -0.413
57 | G1A U2C G6U C27U A70G C71U | -0.212
58 | G1A C46U A69G A70U | -0.0206
59 | U2C G6A A43C A70G | -0.231
60 | C27U A43C C46U A70U C71U | -0.093
61 | U2G G6A C27U A43C C66A A69G A70U | -0.301
62 | U2G G6U A43C C46U C66U C71U | -0.309
63 | G1A U2C G6U A43C C66U A70U | -0.295
64 | U2G G6A C27U A43C C66A A69G A70G C71U | -0.366
65 | U2C G6U C27U A43C A69G C71U | -0.343
66 | U2C G6U A69G A70U C71U | -0.231
67 | U2C G6A C27U A43C A70G C71U | -0.156
68 | U2G G6A C27U A43C A69G A70G C71U | -0.176
69 | C27U A43C C46U C66U A70G C71U | -0.206
70 | G1A U2G C46U A70G | -0.103
71 | G1A C27U C46U C66U A69G A70U | -0.286
72 | G1A C27U C46U C66U A69G A70G | -0.251

Row | Variant | yeast fitness (ln)
73 | U2G A69G C71U | -0.101
74 | G6A C27U A43C C46U C66U A69G C71U | -0.307
75 | U2G G6U C46U A69G A70U | -0.402
76 | G6U A43C C46U C66A A70G | -0.0224
77 | C46U C66A A69G C71U | -0.0675
78 | G1A G6U C27U C46U C66U A69G C71U | -0.595
79 | U2C A43C C46U C66U A69G A70U | -0.191
80 | G1A U2G G6U C27U A43C C66A A69G A70G C71U | -0.461
81 | G6U C27U C46U C66A A70G C71U | -0.434
82 | U2C G6U C27U C46U C66U A69G C71U | -0.397
83 | G1A U2G G6U A43C C66U A69G C71U | -0.437
84 | G1A U2G C27U A43C C71U | -0.16
85 | G1A G6A C27U A43C C66A A70G C71U | -0.267
86 | C27U C46U A69G C71U | -0.0597
87 | G1A A43C | -0.119
88 | G1A G6U C27U C46U C66U A70G C71U | -0.302
89 | G6A C27U A43C C66U | -0.0646
90 | G1A G6A C27U | -0.134
91 | U2G C46U A69G | -0.208
92 | U2C G6U C27U A43C C46U C66A A69G A70U | -0.101
93 | U2G G6A C27U A43C C66U A70U C71U | -0.339
94 | G1A G6A C27U C46U C71U | -0.253
95 | G1A U2G G6U A69G A70U | -0.278
96 | G1A U2C G6A A43C C46U A70G C71U | -0.354

Row | Variant | yeast fitness (ln)
97 | G1A U2G G6U C27U A43C C66U A70G | -0.4
98 | A43C C66U A70U | -0.105
99 | C27U A43C C46U A69G A70G | -0.0876
100 | U2C G6A C27U C46U C66A A70U | -0.0453
101 | U2G A43C C46U C66A A70G C71U | -0.165
102 | U2G G6U C27U C71U | -0.218
103 | G6A C27U A43C C66A A69G A70U C71U | -0.54
104 | U2G G6A C27U A43C A69G A70U | -0.279
105 | G1A U2C G6A A43C C46U C66U A70G C71U | -0.015
106 | U2G C27U C66U A69G A70G | -0.288
107 | G1A G6U C27U A43C C66U A69G A70U | -0.469
108 | G1A G6A C66U A70U C71U | -0.216
109 | G6A C27U A43C C66U A69G | -0.373
110 | G1A U2G G6A C27U C66A A70U C71U | -0.457
111 | U2G G6U C27U A43C C46U C66A C71U | -0.363
112 | U2C G6A C27U C46U A70U C71U | -0.123
113 | G1A G6A C27U C46U C66U A70G | -0.236
114 | G1A G6U C27U A43C C46U | -0.258
115 | U2G C66U A69G A70U C71U | -0.381
116 | U2C A43C C46U A70G | -0.00469
117 | G6U A43C C46U A69G A70G C71U | -0.308
118 | U2G A43C C66U A69G C71U | -0.455
119 | U2G G6U C46U C66A A69G A70U C71U | -0.646
120 | U2G G6U C46U A70G | -0.104

Row | Variant | yeast fitness (ln)
121 | G1A G6A C27U A43C C66U A70G C71U | -0.323
122 | G1A U2G G6A C27U C46U C66A A69G A70G C71U | -0.317
123 | U2C A43C C46U C66A C71U | -0.1
124 | G6U C27U A43C C46U A69G A70G | -0.339
125 | U2G G6A C46U C66U | -0.0595
126 | G6A C27U C66A A70G | -0.136
127 | U2C G6A C27U A43C C46U C66U A69G A70U C71U | -0.32
128 | G6A A69G | -0.0982
129 | G1A G6A A70U | -0.0929
130 | G1A G6U C27U C66A A70G C71U | -0.531
131 | G1A U2C G6U | -0.00557
132 | U2G A69G | -0.112
133 | G1A G6U A43C C46U C66A A69G A70G | -0.258
134 | G6U C46U A70G C71U | -0.202
135 | U2G A43C C46U C66A A69G A70G C71U | -0.21
136 | G6U C27U A43C A69G A70U C71U | -0.462
137 | G1A C27U C66A A69G A70U | -0.19
138 | G6A A43C C46U A69G A70U | -0.124
139 | G6U C27U C46U C66U A70G | -0.207
140 | G1A U2G C27U C46U C66U | -0.185
141 | G6A C27U C66U A70G C71U | -0.249
142 | G1A U2G G6A A43C A70U | -0.216
143 | G6U A43C C46U C66U A69G A70U C71U | -0.42
144 | U2C G6A A43C C66U A70G | -0.0213

Row | Variant | yeast fitness (ln)
145 | G1A U2G G6U C27U A43C C66U A69G C71U | -0.764
146 | A43C C46U C66U A70U | -0.0743
147 | G1A G6U C27U C46U A70U | -0.274
148 | G1A U2G G6U A43C C46U C66U A70U | -0.275
149 | G1A U2C G6U C66A A69G A70G C71U | -0.0278
150 | U2C C27U A43C C46U C66A A69G C71U | -0.41
151 | G1A G6A C27U A43C A70U | -0.3
152 | G1A U2G G6U C27U A43C C46U A69G A70G C71U | -0.446
153 | G6U A69G | -0.234
154 | G1A G6A C27U A43C C46U C66U A69G A70G | -0.309
155 | U2C A43C C66A A70G C71U | -0.11
156 | G1A G6U C27U C46U C66A C71U | -0.0536
157 | U2C C46U A69G C71U | -0.131
158 | G1A U2G G6A C46U | -0.0789
159 | G6U C27U A43C C46U C66A A70G C71U | -0.211
160 | G1A U2C G6A C66U A69G C71U | -0.31
161 | G1A U2G G6U C71U | -0.196
162 | U2G G6A C27U A43C C66A A69G C71U | -0.379
163 | G1A U2G A43C C46U C66U A69G A70G C71U | -0.323
164 | G1A G6A C27U A70G C71U | -0.332
165 | U2C A43C C46U A70G C71U | 0.00238
166 | U2C G6A C27U C46U C66U A70G | -0.0278
167 | G1A C27U C46U | -0.0938
